This is a sample that favours compounds with a hit; in the whole collection about 5.4% have one here.
aSyn UTR inh = MLPCN primary screen, SNCA 5' untranslated region; alpha-synuclein 5'UTR reporter, inhibitor activity; 0.82% of 300,000 active; inhibition, % (tested at 7.5 µM); in the data active = inhibition above about 60%;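 also: H4 neuroglioblastoma cells stably carrying SNCA 5'UTR luciferase fusion; 0% = DMSO wells and 100% = positive control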
T cruzi repl = T. cruzi replication inhibition; inhibition, % (concentration not given with the values); 1.4% of 300,000 active; T. cruzi beta-gal in NIH3T3, luminescence, 90 h;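 active = mean inhibition across valid replicates above about 55%, limit read from the data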;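 also: signal also drops with host cell toxicity which is not excluded here; 0% = plate median of DMSO wells and 100% = zero luminescence signal; higher percent means less beta-gal luminescence so fewer parasites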
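System: mouse NIH/3T3 fibroblasts infected with β-gal-expressing T. cruzi Tulahuen C4 / Input: NIH/3T3 cells, 5,000 per well / Buffer or medium: Low-serum DMEM with 2% FBS / Probe or stimulus: 5000 reporter trypomastigotes per well / Schedule: ≥90 h infection period, 3 h prior cell attachment / Measured by: GalScreen luminescence, 60 min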
SKKanGAS inh = inhibitors of SKKanGAS S. pyogenes growth in kanamycin (SK-promoter or general growth effect) | BacTiter-Glo, 6 h | 1.3% of 300,000 active | AID 1662 | inhibition, % at 7.5 µM;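 active = mean replicate score, as percent of positive control median, at least 50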;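 also: strain carries kanamycin resistance gene driven by streptokinase promoter and grows in 40 µg/ml kanamycin; loss of luminescence reflects streptokinase promoter inhibition or plain growth inhibition; 0% = median of DMSO wells and 100% = positive control at its reference dose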
Mdm2 MdmX PPI = human Mdm2/MdmX binding inhibition. AID 485346. inhibition, % at 8 µM. SaOS-2 split-luciferase Mdm2/MdmX complementation, luminescence. 3% of 330,000 active. O15151+Q00987;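 active = inhibition of at least 50% at 8 µM in the primary screen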
CSC inhib = cancer stem cell inhibition. cancer stem cell-like cells viability, luminescence. inhibition, % at 7.5 µM. 1.1% of 300,000 active. AID 2717; in the data active = inhibition above about 75%; tested in HMLE shEcad cells
* marks the source's active call; other numbers are inactive results; ? = inconclusive; . = no result given.

SMILES	aSyn UTR inh	T cruzi repl	SKKanGAS inh	Mdm2 MdmX PPI	CSC inhib
COc1ccc(CCNC(=O)c2cc3c(=O)n4ccccc4nc3n(CCCN3CCOCC3)c2=N)cc1OC	-14	9	-1	10	5
CC1(C)CC(N2CCCC2)=CC(=[N+]2CCCC2)C1	-24	67*	-6	19	18
Clc1ccc(SCCN2CCNCC2)cc1	-20	63*	-8	-8	10
CC(C)(C)OC(=O)NC(CNCc1ccccc1)Cc1ccccc1 (configuration not stated)	-9	-2	-2	12	-1
O=C(Nc1nnc(Cc2ccc([N+](=O)[O-])cc2)s1)Nc1ccccc1F	26	-16	-13	37	2
Cc1ccc2c(c1)C(=O)C(=O)N2CCCOc1ccccc1C	-110	6	-12	29	32
O=C(NNC(=S)NC(=O)C12CC3CC(CC(C3)C1)C2)c1ccncc1	44	-2	108*	35	-11
COc1cc(/C=N/Nc2ccccc2[N+](=O)[O-])cc(OC)c1O	-57	4	-3	1	19
CCc1ccc(/C([O-])=C(/C(=S)NCCN2CCOCC2)[n+]2ccccc2)cc1	-38	-10	-11	15	.
COc1cccc(-c2sc3ccc(OC)cc3c2-c2ccc(OCCN3CCOCC3)cc2)c1	.	.	.	9	104*
CCCCCCCCCc1nc2sc3c(c2c(=O)n1NC(=O)c1ccccc1[N+](=O)[O-])CC(C)(C)OC3	11	-2	65*	-7	107*
CCN(CC)CCN(C)C(=O)CCc1nnc(-c2ccc(C)s2)o1	-4	57*	3	-24	5
COc1ccc2c(c1)c1nc3n(c(=O)c1n2CC(=O)Nc1ccccc1)CCCS3	-8	4	8	42	-5
COc1ccc(NC(=O)CN(C)C(=O)c2cc(-c3cccs3)nn2-c2ccccc2)cc1	19	22	-5	27	-12
CCc1ccc(OCC(=O)Nc2ccc(S(=O)(=O)N3CCOCC3)cc2)cc1	-11	0	22	-11	-10
CCCOc1ccccc1OCC(=O)Nc1cc(Cl)ccc1-n1cncn1	11	12	-8	24	-1
Cc1ccc(C)c(S(=O)(=O)NCc2ccc(C(=O)NCc3ccccn3)cc2)c1	-23	0	-9	11	-10
CCOC(=O)c1cnc(SC)nc1Oc1cccc(NS(=O)(=O)c2ccc(F)cc2)c1	-8	43	4	34	7
O=C(O)c1cccc(N/N=C(\N=Nc2ccccc2)c2ccccc2)c1	-61	8	21	21	88*
O=C(Cc1ccc([N+](=O)[O-])cc1)N1CCCCCC1	-18	-24	-2	-10	2
Cc1ccc2c(c1)N(CC(=O)N1CCCCC1c1cccnc1)C(=O)CO2 (configuration not stated)	17	61*	-2	-6	3
Cc1nc(N2CCC(C)CC2)c2c(C)c(C(=O)Nc3ccc(C(F)(F)F)cc3)sc2n1	-19	61*	75*	27	30
COc1ccccc1OCCCc1c(C)n[nH]c1C	-6	-39	-6	15	-5
O=C(Nc1ccn(Cc2c(F)c(F)cc(F)c2F)n1)c1ccc(COc2ccccc2Cl)cc1	-40	63*	8	25	14
CCOc1ccc(NC(=O)CN(C)C(=O)c2c(-c3c(F)cccc3Cl)noc2C)cc1OCC	0	-6	-1	10	-11
SMILES	aSyn UTR inh	T cruzi repl	SKKanGAS inh	Mdm2 MdmX PPI	CSC inhib
Cc1onc(-c2ccccc2)c1C(=O)NNC(=O)c1ccccc1O	-50	-2	27	35	2
O=C(N/N=C/c1sc2ccccc2c1O)c1cccc2ccccc12	92*	27	91*	.	97*
O=C(CC1SC(=Nc2ccccc2)N(CCc2c[nH]c3ccccc23)C1=O)Nc1ccccc1F (configuration not stated)	-28	54	86*	28	81*
CCOc1cccc(CN2CCCC(N3CCc4cc(OC)c(OC)cc4C3)C2)c1O (configuration not stated)	-1	65*	-16	12	17
Cc1ccc(Cl)cc1NC(=S)N(C)N	0	-20	-10	-26	-4
C=CCn1c(=O)c(C(=O)NCc2ccccc2)c(O)c2ccccc21	-20	-20	55*	12	58
Cc1ccc(C(=O)NC(=S)Nc2ccc(-c3cc4ccccc4oc3=O)cc2)c(C)c1	88*	0	-6	22	-13
CCCCNC(=O)Nc1nnc(-c2ccc(OCC)cc2)o1	.	.	.	-2	12
CC(=O)Nc1ccc(-c2csc(NC(=O)CCCc3cccs3)n2)cc1	-45	-20	-8	14	75*
O=c1/c(=C/c2ccccn2)sc2n1CN(c1ccccc1)CN=2	-31	12	9	-9	-5
CC[C@@]12C(=O)N(c3ccc(C)cc3)C(=O)N1[C@H](c1ccc(Br)cc1)[C@@H]1C(=O)N(C(C)(C)C)C(=O)[C@@H]12	-10	11	-4	34	-3
Cc1cc2nc3n(c2cc1C)CCCN3	8	67*	-6	14	-3
CCN1CCN(C(=O)C2COc3ccccc3O2)CC1 (configuration not stated)	2	-6	18	7	-4
C#CCOCCOCCOCCNc1nc(N2CCN(C(=O)CCCCCCCCCCNC(=O)[C@H](CCCCN)n3cc(C[C@@H](C)CC)nn3)CC2)nc(N2CCN(C(=O)CCCCCCCCCCNC(=O)[C@H](CCCCN)n3cc(C[C@@H](C)CC)nn3)CC2)n1	107*	55*	?	.	166*
CC1CCC(NC(=O)Cn2cnc3sccc3c2=O)CC1 (configuration not stated)	.	.	.	-9	7
Cc1[nH]n(C(N)=S)c(=O)c1N=Nc1cccc(C(F)(F)F)c1	-165	-13	2	-42	13
COc1c(Cl)cc(Cl)cc1C(=O)Nc1ccc(NC(=O)c2cccs2)cc1	28	58*	26	14	.
COc1ccc(OC)c(-c2csc(N(CC3CCCO3)C(=O)C3CCCCC3)n2)c1 (configuration not stated)	0	29	30	7	78*
Cc1ccc(Nc2nc(N)c([N+](=O)[O-])c(N3CCC(C)CC3)n2)cc1C	26	20	22	-2	85*
CN=c1scc(-c2ccc(OC)cc2)n1/N=C(\C)c1cccnc1	-156	58*	.	11	10
CC(C)(CO)NCc1cccc(OCc2ccc(Cl)cc2)c1	-16	28	6	-9	-24
CCC(C)NCCOc1ccc(C(C)(C)c2ccccc2)cc1 (configuration not stated)	-8	65*	3	34	?
Cc1cccnc1NC(=O)c1ccc2c(c1)NC(=O)C(C)S2 (configuration not stated)	-15	-10	-11	19	-8
O=[N+]([O-])c1cccc2ccc(/C=C/c3ccc(Cl)cc3)nc12	-149	18	3	-90	66
O=[N+]([O-])c1c(C(Cl)Cl)nn(-c2ccc(Cl)cc2)c1N1CCCCC1	1	15	16	42	44
Cc1cc(C)c(Nc2cc(S(=O)(=O)O)c(N)c3c2C(=O)c2ccccc2C3=O)c(C)c1	.	.	.	.	94*
Cc1ccc(S(=O)(=O)NCCc2ccncc2)cc1C	4	-5	-4	-24	4
CCn1c(C)cc(/C=C2\NC(=O)N(Cc3ccc(Cl)cc3)C2=O)c1C	16	55*	20	20	5
